Measurements taken from the EternaBench riboswitch data.

Tests used:
[1] = test system: MS2 coat protein; test: apparent Kd, MS2 coat protein; higher = weaker binding; RNA-MaP array
Outline: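 Designed RNAs were transcribed on an Illumina sequencing chip from sequenced DNA templates. They were incubated at room temperature with fluorescently labeled MS2 coat protein at 1.5 nM to 3 μM, for 0.8–1.5 h at the lowest to 10–20 min at the highest concentrations, in Tris-HCl pH 7.5 buffer with KCl, MgCl2, BSA, DTT, tRNA and Tween20, with or without input ligand. Apparent Kd is the median of per-cluster binding-curve fits. Designs measured on fewer than 10 clusters were excluded.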

[2] = test system: MS2 coat protein; test: apparent Kd, MS2 coat protein; higher = weaker binding; RNA-MaP array; FMN 200 µM where present
Outline: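 In 100 mM Tris-HCl pH 7.5, 80 mM KCl, 4 mM MgCl2, BSA, DTT, yeast tRNA and Tween-20, SNAP-549-labelled MS2 coat protein was titrated from 0.7 or 1.5 nM, doubling to 3 µM, over designs transcribed by stalled E. coli RNA polymerase on Illumina sequencing-chip clusters. This was done first without ligand, then with ligand held constant. After green signal was normalised to red-channel RNA signal and control-cluster median Fmax, the apparent Kd was taken as the median of filtered per-cluster binding-curve fits.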

[3] = designed as: OFF switch for tryptophan, no ligand
[4] = ligand present: tryptophan, designed as: OFF switch for tryptophan
[5] = designed as: OFF switch for flavin mononucleotide, no ligand
[6] = ligand present: flavin mononucleotide, designed as: OFF switch for flavin mononucleotide
[7] = designed as: ON switch for flavin mononucleotide, no ligand
[8] = ligand present: flavin mononucleotide, designed as: ON switch for flavin mononucleotide

AAACUGAUCUUCAGGAGUCACUAUAUCUCCCGAGGACCGGUACGGCCGCCACUCGAACGUUUACAUGAGGAUCACCCAUGUGACU
apparent Kd [1, 3]: 14.8 nM
apparent Kd [1, 4]: 19.6 nM

AAAGACGACCAGAAGGAGCCGCCACAUGAGGAUCACCCAUGUAUGCAAAGAUAACUGGGUUAACGCUAGGAUAUGGUGGAGAAA
apparent Kd [1, 5]: 63.5 nM
apparent Kd [1, 6]: 44.1 nM

AAAUGAGCGCAUCCCUAACAUGAGGAUCACCCAUGUGCUACAGAGGAUAUCGUCACCAUAUCUCACGAGAAGGCUGGUAUAUUG
apparent Kd [1, 5]: 9.25 nM
apparent Kd [1, 6]: 11.4 nM

AACACACCAAAUGAUACCAGCUACAACAUGAUACAAAACCACAUGAGGAUCACCCAUGUAAGCCCUUGGCAGCAUACUACUGUAA
apparent Kd ([1]; designed as: OFF switch for theophylline, no ligand): 18.1 nM
apparent Kd ([1]; ligand present: theophylline, designed as: OFF switch for theophylline): 42.5 nM

AACGUACAUGAGGAUCACCCAUGUGAGGAUAUGCCUAAAGAGUUCUAAGCAUCCAAGGGCAGAAGGCACAUGAA
apparent Kd [1, 5]: 99.1 nM
apparent Kd [1, 6]: 140 nM

AACUGUAAUACAAGAACAUGAGGAUCACCCAUGUGUCGCGCAGAGGAUAUACUGGUUCGCUGUCCGUAGAAGGCUGAGCACAUG
apparent Kd [1, 7]: 33.9 nM
apparent Kd [1, 8]: 23.9 nM

AAGAACAUGAGGAUCACCCAUGUGAUCGUUCGAGGACCGGUACGGCCGCCACUCGGACCUGUGUCCAGGCACGGGCCGACGCGAC
apparent Kd ([1]; designed as: ON switch for tryptophan, no ligand): 77.8 nM
apparent Kd ([1]; ligand present: tryptophan, designed as: ON switch for tryptophan): 38.2 nM

AAUACACAUGAGGAUCACCCAUGUAAGGAUAUCAAGCAUCAAACAUUAGAGUGAGGAGUGAGAAGGUACAUCAC
apparent Kd [1, 5]: 20.1 nM
apparent Kd [1, 6]: 16.3 nM

AAUAGAGAGCAGAAGGCCCUAGUUAUCGGCAUGGGAGGAUAUGCACCAGAUAAUAACAUGAGGAUCACCCAUGUUGAAUAAGAA
apparent Kd [1, 7]: 19.4 nM
apparent Kd [1, 8]: 6.46 nM

ACAACUGCAGGAUAUACGAGGGCCGAGGUAUCCGUCCUCGGACAUGAGGAUCACCCAUGUAGAAGGGCAACGAU
apparent Kd [1, 5]: 20.9 nM
apparent Kd [1, 6]: 24.1 nM

ACAAGGAGUCAAGGAUAUGAUAGAAGUUACACAUGAGGAUCACCCAUGUUUCUCCGGUGUCAGAAUCAGAAGGUGAGUAUGCAU
apparent Kd [1, 5]: 85.2 nM
apparent Kd [1, 6]: 74.7 nM

ACACCUCACGGAAUACAUGAGGAUCACCCAUGUUGGGAAGGAAGAAGGUUCCGUGUUGAUUGCUGAAAGGAUAUUCGUGACCCG
apparent Kd [1, 5]: 190 nM
apparent Kd [1, 6]: 153 nM

ACAGAACGAGGAUAUCCACUUUGAUACAUGAGGAUCACCCAUGUCCUGAAAGUGUUUCAGGGAGAAGGCGUACCUA
apparent Kd [1, 5]: 18 nM

ACAUCCACCAAGAAGGCUGGUGCGGCACUUAAGUCGUUCACAUGAGGAUCACCCAUGUCGUAUACAGAGGAUAUUGAGGUUUUC
apparent Kd [1, 5]: 39.1 nM
apparent Kd [1, 6]: 38.7 nM

ACCGUGUCAGGAUAUCGGGUAUUCUUCCGUAUAAUACCAGCCGAGAAGGGACAUGAGGAUCACCCAUGUGGACA
apparent Kd [1, 5]: 33.2 nM
apparent Kd [1, 6]: 57.8 nM

ACCUAUACUCCAGGAUAUCAAGACCGAUGACAUGAGGAUCACCCAUGUCAAUCAAAACCAUGACGUGAGAAGGGGAGGCUCGUC
apparent Kd [1, 7]: 6.5 nM
apparent Kd [1, 8]: 6.05 nM

ACGAGAGCCCAGAAGGACACGGGAUACUCACAAGCAUUCUGGACAUGAGGAUCACCCAUGUGUAUGUAGGAUAUGGGAGUUGCG
apparent Kd [1, 7]: 31 nM
apparent Kd [1, 8]: 15.2 nM

ACGUUCGCGGUAUCCAACCGGUUGUACAAACGAGGACCGGUACGGCCGCCACUCGUGAUUGUACAUGAGGAUCACCCAUGUGGCA
apparent Kd [1, 3]: 17.6 nM
apparent Kd [1, 4]: 17.2 nM

ACUUACGGAAAGAAGGAGGGACAGUCACGGCGGGCGGACCACAUGAGGAUCACCCAUGUGCGAGCCUAGGAUAUUUAGGGUAGC
apparent Kd [1, 5]: 7.19 nM
apparent Kd [1, 6]: 7.23 nM

ACUUCAGAUACAGGAUAUAGCGUAACAUGAGGAUCACCCAUGUCUUGAUGCCUCUGUCGCGACGACUAGAAGGGUAAGCUUUGA
apparent Kd [1, 5]: 91.6 nM
apparent Kd [1, 6]: 86.7 nM

AGAUCCUAAGUAAGGAUAUACCUCGCACACAAGUCGUAGAAGGUACAUGAGGAUCACCCAUGUAGGAAAGUACU
apparent Kd [1, 5]: 12.4 nM
apparent Kd [1, 6]: 15.3 nM

AGAUUCUCUGAAGGAUAUCGCGUUUAUUUCGAGCGAGAAGGUCAAUUAUGGGAGAUGCACAUGAGGAUCACCCAUGUUCGAAAA
apparent Kd [1, 5]: 339 nM
apparent Kd [1, 6]: 119 nM

AGCUCGUAGACAUGAGGAUCACCCAUGUAGAUCAAGAAAUUCAAGGAUAUUGGGAGUAAGCCGUGCAAGAAGGUGAGACUAGAU
apparent Kd [1, 7]: 57 nM
apparent Kd [1, 8]: 45.2 nM

AGGAGGCAUAAGAAGGGUACAUGUAUUGGGUGUACAGGAUAUUACAGGUGCCGCACAUGAGGAUCACCCAUGUUAUCAUUGUGC
apparent Kd [1, 5]: 39 nM
apparent Kd [1, 6]: 34 nM

AUAAAGGAAGGAUAUACAUGAGGAUCACCCAUGUUGAAAUACAGAAAAGGAGAAACAAGUAGAAGGACCGAUGU
apparent Kd [1, 5]: 14.2 nM
apparent Kd [1, 6]: 11.6 nM

AUAGAACAUGAGGAUCACCCAUGUAGAAAAUCAGCAGGAUAUGUGAUCACUCCGUAAUUGACAGAAGGGCUAACAA
apparent Kd [1, 7]: 68.2 nM
apparent Kd [1, 8]: 28.8 nM

AUCACAACCAAGAAGGGUCAGAUAACUCGAGAGACAGGAUAUUGAACAACAUAGUCAACAUGAGGAUCACCCAUGUAAAAUAAA
apparent Kd [1, 7]: 54 nM
apparent Kd [1, 8]: 24.2 nM

UUUAUAAAGAUAGGAUAUUGUAUUAUAAUUAAAUAAGAAGGAUCACACAUGAGGAUCACCCAUGUAUGAGGAUCACCCAUGUAU
apparent Kd [2, 5]: 15.8 nM
apparent Kd [2, 6]: 14.5 nM

UUUAUGGGACAGAAGGGCAUUUACAUGAGGAUCACCCAUGUUCAUCAUUGCAGGAUAUGUAUAACAUGAGGAUCACCUAUGUAC
apparent Kd [2, 7]: 604 nM
apparent Kd [2, 8]: 106 nM

UUUAUGUCAGGAUAUGAGUAGUAGAACAAUAGUACUACUACUCAGAAGGGACAUGAGGAUCACCCAUGUUCUUC
apparent Kd [2, 5]: 16.7 nM
apparent Kd [2, 6]: 46.6 nM

UUUAUGUCAGGAUAUGAUUAGAUCUACUUUUGUAGAUCUAAUCAGAAGGGACAUGAGGAUCACCCAUGUAGUUU
apparent Kd [2, 5]: 126 nM
apparent Kd [2, 6]: 236 nM

UUUCAGCAAGGAUAUACGGGCUGUGCUUUUCAUUUCUUACAACAUGAGGAUCACCCAUGUAGAAGGUGCUUCUU
apparent Kd [2, 5]: 297 nM
apparent Kd [2, 6]: 736 nM

UUUCCUGAAGGAUAUUAAGAGCCAGACAUGAGGAUCACCCAUGUUCCUACAACGAACCUCUAAGAAGGUCAGGGCU
apparent Kd [2, 5]: 20.9 nM
apparent Kd [2, 6]: 21 nM

UUUCGGCUAGGAUAUCUGUGCUCGGACAUGAGGAUCACCCAUGUGCGUCAUCACGGAGCCGGAGAAGGAGCUCGUA
apparent Kd [2, 5]: 15.8 nM
apparent Kd [2, 6]: 20 nM

UUUCUUGGGCAAGGAUAUCCUGUGCGGUUCCGGCUCGUGUCUGUCACAUGAGGAUCACCCAUGUGGGAGAAGGUGCCUGCGGUU
apparent Kd [2, 5]: 6.26 nM
apparent Kd [2, 6]: 6.64 nM

UUUGAUUAAGUGAGGAUAUACUGUUUGUAUUGAUUGUAGAAGGUACAUGAGGAUCACCCAUGUUUAGUAUUUAU
apparent Kd [2, 5]: 20.5 nM
apparent Kd [2, 6]: 20 nM

UUUGGGAGCACAGGAUAUGGCACCUCGAAGGCGCCAGAAGGGUGAUUCUGUUGGUGGCCACAUGAGGAUCACCCAUGUGCCUCC
apparent Kd [2, 7]: 29.5 nM
apparent Kd [2, 8]: 36.9 nM

UUUGUAAUGUCAGGAUAUUUUAUAAGUCAUACUGAAGAAGGGAUAAUUAUACUCAUGUACAUGAGGAUCACCCAUGUUAAAUAU
apparent Kd [2, 7]: 43.6 nM
apparent Kd [2, 8]: 33.6 nM

UUUGUACAUGAGGAUCACCCAUGUGAGGAUAUGCUUUAUUAUUAUUAUUAUUAUUAUUGCAGAAGGCACGUUGU
apparent Kd [2, 5]: 69.7 nM
apparent Kd [2, 6]: 98.2 nM

UUUGUUGUUGUGAGGAUAUACUGUUUGUUUUGUUUGUAGAAGGUACAUGAGGAUCACCCAUGUUGGUUGUUUUU
apparent Kd [2, 5]: 26.4 nM
apparent Kd [2, 6]: 25.1 nM

UUUUAACAUGAGGAUCACCCAUGUGAGGAUAUCGAAAUUUAUAUUAAUAUUAAUUUAACGAGAAGGCACAUUUU
apparent Kd [2, 5]: 101 nM
apparent Kd [2, 6]: 93.7 nM

UUUUAACAUGAGGAUCACCCAUGUGAGGAUAUCGAAAUUUAUAUUAAUAUUUUUAUAACGAGAAGGCACAUUUU
apparent Kd [2, 5]: 70.1 nM
apparent Kd [2, 6]: 75.2 nM

UUUUAACAUGAGGAUCACCCAUGUGAGGAUAUCGAAAUUUAUAUUUAUAUUAAUUAAACGAGAAGGCACAUUUU
apparent Kd [2, 5]: 90.9 nM
apparent Kd [2, 6]: 110 nM

UUUUAACAUGAGGAUCACCCAUGUGAGGAUAUCGAAAUUUAUAUUUAUAUUUAUAAAACGAGAAGGCACAUUUU
apparent Kd [2, 5]: 103 nM
apparent Kd [2, 6]: 119 nM

UUUUAACAUGAGGAUCACCCAUGUGAGGAUAUCGAAAUUUUUAUUAAUAUUAAUAAAACGAGAAGGCACAUUUU
apparent Kd [2, 5]: 56 nM
apparent Kd [2, 6]: 69.3 nM

UUUUAAUAAAAGAAGGAGCACUACAUGAGGAUCACCCAUGUGUUAGUAGUUAGGAUAUUUAAUAACAUGAGGAUCACCCAUGUA
apparent Kd [2, 7]: 194 nM
apparent Kd [2, 8]: 87 nM

UUUUAAUAAGAGAAGGAGCACUACAUGAGGAUCACCCAUGUGUUAGUAGUUAGGAUAUUUAAUAACAUGAGGAUCACCCAUGUA
apparent Kd [2, 7]: 167 nM
apparent Kd [2, 8]: 74.2 nM

UUUUAAUAAGAGAAGGAGCACUUCAUGAGGAUCACCCAUGUGUUAGUAGUUAGGAUAUUUAAUAACAUGAGGAUCACCCAUGUC
apparent Kd [2, 7]: 159 nM
apparent Kd [2, 8]: 123 nM

UUUUUACAUGAGGAUCACCCAUGUCAGGAUAUCAUUAUAUUUUAUUAUUUUAUUUAUAUGAGAAGGGACUAUUA
apparent Kd [2, 5]: 87.7 nM
apparent Kd [2, 6]: 60.1 nM

UUUUUAUAACAAGGAUAUACUAAACAUGAGGAUCACCCAUGUAAUAUUAUGAGUGAGAGAGAUAAGUAGAAGGUGUAUUAUUUU
apparent Kd [2, 5]: 100 nM
apparent Kd [2, 6]: 137 nM

UUUUUAUAAGAGAAGGAGGACUUCAUGAGGAUCACCCAUGUGUUAGUACUUAGGAUAUUUGAUAACAUGAGGAUCACCCAUGUC
apparent Kd [2, 7]: 31.4 nM
apparent Kd [2, 8]: 28.1 nM

UUUUUCUGCUGAGGAUAUUGCUCGUGCGUACAUGAGGAUCACCCAUGUGUCUUGAUCCUCUUCUGCAAGAAGGCAGCUCUCUCU
apparent Kd [2, 5]: 403 nM
apparent Kd [2, 6]: 155 nM

UUUUUUGUACAAGGAUAUCUAUUAUAUUCACGUCCUACAUGAGGAUCACCCAUGUUAUAUAUUUUAGAGAAGGUGUAUUGUCUG
apparent Kd [2, 7]: 31.7 nM
apparent Kd [2, 8]: 35.5 nM
